Assay [1] has as its target aspartate receptor–kinase signaling complex (Salmonella enterica subsp. enterica serovar Typhimurium, UniProt P02941). Type of assay: biochemical, S. typhimurium. Particulars: pure off-state, extrapolated from the correlation.
For assay [2], the target named is aspartate receptor QQEQ receptor–kinase signaling complex (Salmonella typhimurium, UniProt P02941, E302Q/E491Q/Q309E). Nature of the assay: in vitro receptor-coupled kinase assay, attractant titration, QQEQ receptor. Type of assay: biochemical, S. typhimurium.
For assay [3], the target named is aspartate receptor EEQQ receptor–kinase signaling complex (Salmonella typhimurium, UniProt P02941, E491Q/Q295E). The assay is described as follows: in vitro receptor-coupled kinase assay, attractant titration, EEQQ receptor. Type of assay: biochemical, S. typhimurium.
The target of assay [4] is aspartate receptor EQEQ receptor–kinase signaling complex (Salmonella typhimurium, UniProt P02941, E302Q/E491Q/Q295E/Q309E). The assay is described as follows: in vitro receptor-coupled kinase assay, attractant titration, EQEQ receptor. Type of assay: biochemical, S. typhimurium.
Assay [5] addresses aspartate receptor QEQQ receptor–kinase signaling complex (Salmonella typhimurium, UniProt P02941, E491Q). The assay is described as follows: in vitro receptor-coupled kinase assay, attractant titration, QEQQ receptor. Type of assay: biochemical, S. typhimurium.
Assay [6] concerns the target aspartate receptor QEEE receptor–kinase signaling complex (Salmonella typhimurium, UniProt P02941, Q309E). Nature of the assay: in vitro receptor-coupled kinase assay, attractant titration, QEEE receptor. Type of assay: biochemical, S. typhimurium.
Assay [7] addresses aspartate receptor QEQE (wild type) receptor–kinase signaling complex (Salmonella typhimurium, UniProt P02941). The assay is described as follows: in vitro receptor-coupled kinase assay, attractant titration, QEQE. Type of assay: biochemical, S. typhimurium. The procedure, abridged: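 Native E. coli membranes carrying the receptor (about 10% of total protein) were mixed with purified CheA, CheW and excess CheY to reconstitute the signaling complex, with receptor in the low micromolar range. Kinase activity was read as radiolabeled phospho-CheY at 10-s initial-rate points across α-methyl-aspartate concentrations, normalized to the no-attractant maximum, with three measurements per point. K1/2 and Hill coefficient came from a multisite Hill fit using free attractant concentration.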

Assay [8] addresses aspartate receptor QQEE receptor–kinase signaling complex (Salmonella typhimurium, UniProt P02941, E302Q/Q309E). The assay is described as follows: in vitro receptor-coupled kinase assay, attractant titration, QQEE receptor. Type of assay: biochemical, S. typhimurium.
Assay [9] has as its target aspartate receptor EEQE receptor–kinase signaling complex (Salmonella typhimurium, UniProt P02941, Q295E). The assay is described as follows: in vitro receptor-coupled kinase assay, attractant titration, EEQE receptor. Type of assay: biochemical, S. typhimurium.
Assay [10] concerns the target aspartate receptor EQQQ receptor–kinase signaling complex (Salmonella typhimurium, UniProt P02941, E302Q/E491Q/Q295E). Nature of the assay: in vitro receptor-coupled kinase assay, attractant titration, EQQQ receptor. Type of assay: biochemical, S. typhimurium.
Assay [11] has as its target aspartate receptor EQQE receptor–kinase signaling complex (Salmonella typhimurium, UniProt P02941, E302Q/Q295E). The assay is described as follows: in vitro receptor-coupled kinase assay, attractant titration, EQQE receptor. Type of assay: biochemical, S. typhimurium.
Assay [12] has as its target aspartate receptor QQQQ receptor–kinase signaling complex (Salmonella typhimurium, UniProt P02941, E302Q/E491Q). Nature of the assay: in vitro receptor-coupled kinase assay, attractant titration, QQQQ receptor. Type of assay: biochemical, S. typhimurium.
Assay [13] has as its target aspartate receptor QEEQ receptor–kinase signaling complex (Salmonella typhimurium, UniProt P02941, E491Q/Q309E). Nature of the assay: in vitro receptor-coupled kinase assay, attractant titration, QEEQ receptor. Type of assay: biochemical, S. typhimurium.
Assay [14] concerns the target aspartate receptor EQEE receptor–kinase signaling complex (Salmonella typhimurium, UniProt P02941, E302Q/Q295E/Q309E). Nature of the assay: in vitro receptor-coupled kinase assay, attractant titration, EQEE receptor. Type of assay: biochemical, S. typhimurium.
The target of assay [15] is aspartate receptor QQQE receptor–kinase signaling complex (Salmonella typhimurium, UniProt P02941, E302Q). The assay is described as follows: in vitro receptor-coupled kinase assay, attractant titration, QQQE receptor. Type of assay: biochemical, S. typhimurium.
For assay [16], the target named is aspartate receptor EEEQ receptor–kinase signaling complex (Salmonella typhimurium, UniProt P02941, E491Q/Q295E/Q309E). Nature of the assay: in vitro receptor-coupled kinase assay, attractant titration, EEEQ receptor. Type of assay: biochemical, S. typhimurium.
Assay [17] concerns the target QQQQ receptor (Salmonella typhimurium, UniProt P02941, E302Q/E491Q). Nature of the assay: L-aspartate binding to QQQQ receptor. Particulars: given binding constant for QQQQ receptor.

Like-named read-outs stand apart in the source and are kept apart here.

With `CC(N)(CC(=O)O)C(=O)O` (racemic) [α-methyl-aspartate, α-methyl-D,L-aspartate], the entries for the “K1/2 of the off-state (inactivated conformation)” value in assay [1] and in [1] (listed as α-methyl aspartate) were “micromolar to submicromolar range” and “submicromolar to micromolar range”, respectively. In addition, the IC50 is 54 ± 6 µM in assay [2]; 19 ± 2 µM in [3]; 14 ± 1 µM in assay [4]; 62 ± 3 µM in assay [5]; 9 ± 1 µM in assay [6]; 23 ± 4 µM in assay [7]. Further, the IC50 in assay [8] was 31 ± 2 µM; in assay [9] it was 23 ± 2 µM; in [10] it was 39 ± 4 µM; in assay [11], 14 ± 2 µM; in assay [12], 97 ± 4 µM; in assay [13], 19 ± 2 µM. In addition, the IC50 in assay [14] amounted to 16 ± 4 µM; in assay [15], 98 ± 4 µM; in assay [16], 9 ± 3 µM. Moreover, the “Measured Hill coefficient” value in assay [2] (QQEQ receptor, attractant titration, Hill fit) amounted to 2.0 ± 0.5; in [3] (EEQQ receptor, attractant titration, Hill fit), 1.9 ± 0.2; in assay [4] (EQEQ receptor, attractant titration, Hill fit) it was 2.9 ± 0.3; in [5] (QEQQ receptor, attractant titration, Hill fit) it was 2.2 ± 0.3; in assay [6] (QEEE receptor, attractant titration, Hill fit) it was 1.7 ± 0.1; in [7] (QEQE (wild type) receptor, attractant titration, Hill fit), 1.8 ± 0.1. The “Measured Hill coefficient” value is reported as 2.2 ± 0.2 in [8] (QQEE receptor, attractant titration, Hill fit); 1.8 ± 0.1 in [9] (EEQE receptor, attractant titration, Hill fit); 2.0 ± 0.3 in assay [10] (EQQQ receptor, attractant titration, Hill fit); 2.1 ± 0.3 in assay [11] (EQQE receptor, attractant titration, Hill fit); 2.2 ± 0.2 in assay [12] (QQQQ receptor, attractant titration, Hill fit); 2.4 ± 0.5 in assay [13] (QEEQ receptor, attractant titration, Hill fit). The “Measured Hill coefficient” value in [14] (EQEE receptor, attractant titration, Hill fit) was 1.6 ± 0.4; in [15] (QQQE receptor, attractant titration, Hill fit), 3.3 ± 0.4; in assay [16] (EEEQ receptor, attractant titration, Hill fit), 1.1 ± 0.4.

`N[C@@H](CC(=O)O)C(=O)O` [L-aspartate]: in [17], the “free energy driving force toward the off-state on binding” value is reported as “exceeding 8 kcal mol^−1”.

What is called IC50 is the concentration needed to halve the response being measured. Read a high IC50 as weaker potency in that assay.

The values are drawn from publication PMC2229510 (The Journal of General Physiology, 2001).
